This passage reports Survivors and ILS results from ChEMBL document CHEMBL1122917, “Vinblastin-23-oyl amino acid derivatives: chemistry, physicochemical data, toxicity, and antitumor activities against P388 and L1210 leukemias” (J Med Chem, 1985).

Structures are written as SMILES.

For experiment [1], the system named is Mus musculus. Nature of the experiment: Number of survivors on 60th day at dose 11 mg/kg/day in 10 mice implanted with P388 leukemia cell line; 0/10. It is filed as functional.
Experiment [2] concerns Mus musculus. Nature of the experiment: Percent increase in life span of DBA2 mice after inoculation with L1210 leukemia intravenously at a dose of 55 mg/kg per day. It counts as functional. The settings on record: route intravenous. Put shortly: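 Female DBA2 mice inoculated iv on day 0 with 10^4 L1210 cells; drugs given iv as sulfate salts in physiological saline, mostly once on day 1. %ILS from all deaths and survivors as (T/C × 100) − 100; survivors scored on days 30 and 60.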

The subject of experiment [3] is Mus musculus. Kind of experiment: Percent increase in life span at dose 55 mg/kg/day in 10 mice implanted with P388 leukemia cell line. It counts as functional. Put shortly: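 Female DBA2 mice inoculated iv on day 0 with 10^4 P388 cells; single iv treatment on day 1 with drug as sulfate salt in physiological saline. Survival followed; %ILS from all deaths and survivors as (T/C × 100) − 100, maximal MST 30 days; survivors counted on days 30 and 60. Most experiments confirmed three times.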

The test system of experiment [4] is Mus musculus. Kind of experiment: Number of survivors on 30th day at dose 50 mg/kg/day in 10 mice implanted with P388 leukemia cell line; 7/10. It is filed as functional.
The subject of experiment [5] is Mus musculus. Kind of experiment: Number of survivors on 30th day at dose 55 mg/kg/day in 10 mice implanted with P388 leukemia cell line for 1st scheduled day; 1/10. It counts as functional.
Experiment [6] concerns Mus musculus. Nature of the experiment: Number of survivors on 30th day at dose 5 mg/kg/day in 10 mice implanted with P388 leukemia cell line; 0/10. It counts as functional.
Experiment [7] has as its system Mus musculus. Nature of the experiment: Percent increase in life span at dose 10 mg/kg/day in 7 mice implanted with P388 leukemia cell line for 1,8,15 schedule days. It counts as functional.
Experiment [8] deals with Mus musculus. Kind of experiment: Number of survivors on 60th day at dose 8 mg/kg/day in 7 mice implanted with P388 leukemia cell line for 1,8.15 scheduled days from Exp-2; 0/10. It counts as functional.
Experiment [9] concerns Mus musculus. Nature of the experiment: Number of survivors of DBA2 mice on 30th day after inoculation with L1210 leukemia cell line intravenously at a dose of 1.5 mg/kg/day; 0/10. It counts as functional. The settings on record: route intravenous.
Experiment [10] has as its system Mus musculus. Nature of the experiment: Number of survivors on 60th day at dose 0.5 mg/kg/day in 10 mice implanted with P388 leukemia cell line; 0/10. It counts as functional.
In experiment [11] the test system is Mus musculus. Kind of experiment: Percent increase in life span of BDF1 mice after inoculation with P388 leukemia intraperitoneally at a dose of 1 mg/kg per day. The note with it: P388, ip.
The subject of experiment [12] is Mus musculus. Kind of experiment: Number of survivors of BDF1 mice on 30th day after inoculation with P388 leukemia cell line intraperitoneally at a dose of 2.7 mg/kg/day; 0/11. The settings on record: route intraperitoneal.

On to `CC[C@]1(O)C[C@@H]2CN(CCc3c([nH]c4ccccc34)[C@@](C(=O)OC)(c3cc4c(cc3OC)N(C)[C@H]3[C@@](O)(C(=O)OC)[C@H](OC(C)=O)[C@]5(CC)C=CCN6CC[C@]43[C@@H]65)C2)C1` [VINBLASTINE], for which the Survivors in [1] was 0.

As usually defined, the ILS is how much longer treated animals lived than controls. Low readings indicate a small benefit in survival, high ones a large benefit in survival. Turning to `CCOC(=O)[C@H](Cc1c[nH]c2ccccc12)NC(=O)[C@@]1(O)[C@H](O)[C@]2(CC)C=CCN3CC[C@@]4(c5cc([C@@]6(C(=O)OC)C[C@H]7C[N@](CCc8c6[nH]c6ccccc86)C[C@](O)(CC)C7)c(OC)cc5N(C)[C@@]14C)[C@@H]32`, the ILS at 55 mg/kg/day in experiment [2] is 55.3%; in experiment [3] it was more than 183%. The Survivors was 7 in [4] and 1 in experiment [5].

The compound `CC[C@]1(O)C[C@@H]2CN(CCc3c([nH]c4ccccc34)[C@@](C(=O)OC)(c3cc4c(cc3OC)N(C)[C@H]3[C@@](O)(C(N)=O)[C@H](O)[C@]5(CC)C=CCN6CC[C@]43[C@@H]65)C2)C1` [VINDESINE] had a Survivors in experiment [6] of 0.

As to `CCOC(=O)[C@@H](NC(=O)[C@@]1(O)[C@H](O)[C@]2(CC)C=CCN3CC[C@@]4(c5cc([C@@]6(C(=O)OC)C[C@H]7C[N@](CCc8c6[nH]c6ccccc86)C[C@](O)(CC)C7)c(OC)cc5N(C)[C@@]14C)[C@@H]32)[C@@H](C)CC`, the ILS at 10 mg/kg/day in experiment [7] amounted to 41%. In experiment [8], this compound registered a Survivors of 0.

In the case of `CC[C@]1(O)C[C@H]2CN(CCc3c([nH]c4ccccc34)[C@@](C(=O)OC)(c3cc4c(cc3OC)N(C=O)[C@H]3[C@@](O)(C(=O)OC)[C@H](OC(C)=O)[C@]5(CC)C=CCN6CC[C@]43[C@@H]65)C2)C1` [VINCRISTINE], the Survivors in experiment [9], in [10] and in experiment [12] was 0 throughout. This compound also registered an ILS at 1 mg/kg/day in experiment [11] of 47%.
